For assay [1], the target named is T1, Tyrosine-protein kinase JAK3 (Homo sapiens) (UniProt P52333).
T1 sequence (whole entry): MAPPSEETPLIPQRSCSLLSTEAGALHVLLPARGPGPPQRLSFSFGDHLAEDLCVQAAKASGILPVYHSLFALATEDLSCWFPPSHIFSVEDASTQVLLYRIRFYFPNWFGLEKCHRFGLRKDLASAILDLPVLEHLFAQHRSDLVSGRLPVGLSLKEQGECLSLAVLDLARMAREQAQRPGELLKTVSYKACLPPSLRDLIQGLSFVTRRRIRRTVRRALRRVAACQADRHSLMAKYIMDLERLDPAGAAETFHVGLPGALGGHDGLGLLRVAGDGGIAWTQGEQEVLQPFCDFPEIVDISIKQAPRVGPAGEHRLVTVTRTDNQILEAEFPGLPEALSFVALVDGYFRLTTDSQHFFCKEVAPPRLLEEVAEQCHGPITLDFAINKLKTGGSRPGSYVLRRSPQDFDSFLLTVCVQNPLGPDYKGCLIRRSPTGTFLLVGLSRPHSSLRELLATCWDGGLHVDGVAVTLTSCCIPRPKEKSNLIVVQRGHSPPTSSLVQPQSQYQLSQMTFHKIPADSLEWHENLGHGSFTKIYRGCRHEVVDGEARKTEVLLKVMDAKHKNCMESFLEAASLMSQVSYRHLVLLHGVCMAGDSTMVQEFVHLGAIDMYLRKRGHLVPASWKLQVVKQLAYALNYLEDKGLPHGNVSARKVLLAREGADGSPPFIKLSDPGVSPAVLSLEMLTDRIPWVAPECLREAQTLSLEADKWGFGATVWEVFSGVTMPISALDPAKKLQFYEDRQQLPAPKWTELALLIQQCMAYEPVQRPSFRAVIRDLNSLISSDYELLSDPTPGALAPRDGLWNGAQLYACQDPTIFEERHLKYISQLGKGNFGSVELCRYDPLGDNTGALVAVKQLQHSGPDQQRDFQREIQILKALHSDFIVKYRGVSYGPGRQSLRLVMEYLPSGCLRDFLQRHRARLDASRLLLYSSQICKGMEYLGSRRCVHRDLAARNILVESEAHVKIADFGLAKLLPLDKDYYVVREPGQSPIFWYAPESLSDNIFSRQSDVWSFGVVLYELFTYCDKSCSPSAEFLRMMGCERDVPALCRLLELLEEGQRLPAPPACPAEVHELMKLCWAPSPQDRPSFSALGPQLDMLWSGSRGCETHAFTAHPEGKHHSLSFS
Nature of the assay: Binding affinity to human JAK3 kinase domain 2 at 500 nM by cell-based competition binding assay relative to control in presence of DTT. An outline of the steps: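 Competition binding screen (Ambit) across a panel of 90 kinases, scoring test ligand displacement of each kinase's binding relative to control. The screen ran under reducing conditions with 7.5 mM DTT.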

For assay [2], the target named is T2, Bone morphogenetic protein receptor type-2 (Homo sapiens) (UniProt Q13873).
T2 sequence (whole entry): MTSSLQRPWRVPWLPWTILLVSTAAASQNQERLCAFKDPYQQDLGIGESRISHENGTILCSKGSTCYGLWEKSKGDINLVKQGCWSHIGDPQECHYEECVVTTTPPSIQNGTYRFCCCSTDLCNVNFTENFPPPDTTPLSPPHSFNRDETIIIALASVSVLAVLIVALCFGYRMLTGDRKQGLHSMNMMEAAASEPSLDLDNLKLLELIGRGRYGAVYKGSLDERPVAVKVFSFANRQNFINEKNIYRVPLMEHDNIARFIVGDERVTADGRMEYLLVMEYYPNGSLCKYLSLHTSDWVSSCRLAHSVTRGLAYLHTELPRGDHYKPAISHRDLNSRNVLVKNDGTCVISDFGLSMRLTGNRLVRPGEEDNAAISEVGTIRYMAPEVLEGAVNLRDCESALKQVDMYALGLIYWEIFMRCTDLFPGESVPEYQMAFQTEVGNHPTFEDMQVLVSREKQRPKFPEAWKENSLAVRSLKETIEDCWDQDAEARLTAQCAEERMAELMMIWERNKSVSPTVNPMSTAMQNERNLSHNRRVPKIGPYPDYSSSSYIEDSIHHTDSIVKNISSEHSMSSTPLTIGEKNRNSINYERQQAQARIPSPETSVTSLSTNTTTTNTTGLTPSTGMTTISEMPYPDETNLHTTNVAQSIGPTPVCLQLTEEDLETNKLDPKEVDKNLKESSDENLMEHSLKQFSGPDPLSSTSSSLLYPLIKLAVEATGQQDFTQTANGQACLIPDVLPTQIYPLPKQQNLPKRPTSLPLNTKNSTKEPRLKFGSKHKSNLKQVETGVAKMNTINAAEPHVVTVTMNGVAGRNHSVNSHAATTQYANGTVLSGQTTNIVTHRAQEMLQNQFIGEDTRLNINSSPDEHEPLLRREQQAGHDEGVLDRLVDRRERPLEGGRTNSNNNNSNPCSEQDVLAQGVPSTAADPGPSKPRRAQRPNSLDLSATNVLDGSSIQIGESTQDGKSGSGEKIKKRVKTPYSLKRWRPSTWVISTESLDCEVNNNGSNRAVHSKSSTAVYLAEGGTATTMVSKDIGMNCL
Nature of the assay: Binding affinity to human BMPR2 at 200 nM by cell-based competition binding assay relative to control in presence of DTT. An outline of the steps:
(§1)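 Kinase binding profiling ran on a commercial (Ambit) competitive binding screen against a panel of 90 kinases. The screen used reducing conditions with 7.5 mM DTT. To withstand the DTT, the bivalent ligand was tested as its amide isostere, with the disulfide replaced. A staurosporine derivative carrying a 3 β-alanine linker was run as the reference compound.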

Assay [3] addresses Serine/threonine-protein kinase PLK3 (Homo sapiens) (UniProt Q9H4B4). Nature of the assay: Binding affinity to human PLK3 at 200 nM by cell-based competition binding assay relative to control in presence of DTT.
In assay [4] the target is Cyclin-dependent kinase 2 (Homo sapiens) (UniProt P24941). Nature of the assay: Binding affinity to human CDK2 at 200 nM by cell-based competition binding assay relative to control in presence of DTT. An outline of the steps: as §1
Assay [5] deals with Phosphatidylinositol 4,5-bisphosphate 3-kinase catalytic subunit alpha isoform (Homo sapiens) (UniProt P42336). Nature of the assay: Binding affinity to human PIK3Calpha at 50 nM by cell-based competition binding assay relative to control in presence of DTT.
The target in assay [6] is Receptor tyrosine-protein kinase erbB-4 (Homo sapiens) (UniProt Q15303). Nature of the assay: Binding affinity to human ERBB4 at 50 nM by cell-based competition binding assay relative to control in presence of DTT. An outline of the steps:
(§2)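 Commercial (Ambit) competitive kinase-binding panel of 90 kinases measured the binding profile. Run under reducing conditions of 7.5 mM DTT. Binding is expressed relative to control.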

In assay [7] the test system is Tyrosine-protein kinase ABL1 (Homo sapiens), P00519 [T315I]. Nature of the assay: Binding affinity to human ABL1 T315I mutant at 50 nM by cell-based competition binding assay relative to control in presence of DTT. An outline of the steps:
as §1

For assay [8], the target named is Cyclin-dependent kinase 9 (Homo sapiens) (UniProt P50750). Nature of the assay: Binding affinity to human CDK9 at 50 nM by cell-based competition binding assay relative to control in presence of DTT. A digest of the protocol:
as §2

Structures are written as SMILES. *1 amine or outer side, *2 acyl side, *3 side chain or, on linkers, in order; H or OH if unused. Where a SMILES comes first, the peptide text is derived from it. Bridges are numbered along the chain shown (N, C = ends). [ ]: non-standard residue; d: D form. The star is where a group is joined. Staurosporine = CO[C@@H]1[C@H](N(C)*)C[C@H]2O[C@]1(C)n1c3ccccc3c3c4c(c5c6ccccc6n2c5c31)C(=O)NC4; Suc = O=C(CCC(=O)[*:2])[*:1]; Dap = NC[C@H](N)C(=O)O; βAla = NCCC(=O)O

Serine/threonine-protein kinase PLK3 (Homo sapiens), sequence (Q9H4B4 whole entry, looked up): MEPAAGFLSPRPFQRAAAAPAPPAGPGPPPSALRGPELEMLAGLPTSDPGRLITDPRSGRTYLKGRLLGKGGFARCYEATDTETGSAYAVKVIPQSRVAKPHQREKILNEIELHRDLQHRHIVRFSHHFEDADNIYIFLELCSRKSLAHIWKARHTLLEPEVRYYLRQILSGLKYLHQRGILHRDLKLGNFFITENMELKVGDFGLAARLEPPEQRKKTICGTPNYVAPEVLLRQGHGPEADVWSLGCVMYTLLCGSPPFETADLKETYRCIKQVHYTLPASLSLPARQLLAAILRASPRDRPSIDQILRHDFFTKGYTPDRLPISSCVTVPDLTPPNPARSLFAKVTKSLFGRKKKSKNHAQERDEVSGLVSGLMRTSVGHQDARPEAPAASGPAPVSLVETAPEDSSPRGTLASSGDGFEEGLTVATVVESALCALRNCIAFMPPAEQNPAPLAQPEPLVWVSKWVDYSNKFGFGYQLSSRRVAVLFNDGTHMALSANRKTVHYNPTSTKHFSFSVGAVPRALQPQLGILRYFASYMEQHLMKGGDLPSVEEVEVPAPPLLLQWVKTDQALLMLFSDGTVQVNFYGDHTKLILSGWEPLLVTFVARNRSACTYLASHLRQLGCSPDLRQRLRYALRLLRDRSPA
Cyclin-dependent kinase 9 (Homo sapiens), sequence (P50750 whole entry): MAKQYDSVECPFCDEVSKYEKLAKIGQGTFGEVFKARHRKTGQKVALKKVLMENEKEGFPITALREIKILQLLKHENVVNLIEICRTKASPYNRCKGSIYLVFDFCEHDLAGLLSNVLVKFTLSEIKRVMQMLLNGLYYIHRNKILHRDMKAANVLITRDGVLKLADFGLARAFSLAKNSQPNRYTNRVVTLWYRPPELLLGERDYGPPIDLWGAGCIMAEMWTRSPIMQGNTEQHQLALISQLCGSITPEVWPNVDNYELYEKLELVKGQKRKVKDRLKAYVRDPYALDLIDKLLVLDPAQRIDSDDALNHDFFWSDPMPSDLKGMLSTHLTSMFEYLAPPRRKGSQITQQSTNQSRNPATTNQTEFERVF
Phosphatidylinositol 4,5-bisphosphate 3-kinase catalytic subunit alpha isoform (Homo sapiens), sequence (P42336 whole entry, canonical isoform): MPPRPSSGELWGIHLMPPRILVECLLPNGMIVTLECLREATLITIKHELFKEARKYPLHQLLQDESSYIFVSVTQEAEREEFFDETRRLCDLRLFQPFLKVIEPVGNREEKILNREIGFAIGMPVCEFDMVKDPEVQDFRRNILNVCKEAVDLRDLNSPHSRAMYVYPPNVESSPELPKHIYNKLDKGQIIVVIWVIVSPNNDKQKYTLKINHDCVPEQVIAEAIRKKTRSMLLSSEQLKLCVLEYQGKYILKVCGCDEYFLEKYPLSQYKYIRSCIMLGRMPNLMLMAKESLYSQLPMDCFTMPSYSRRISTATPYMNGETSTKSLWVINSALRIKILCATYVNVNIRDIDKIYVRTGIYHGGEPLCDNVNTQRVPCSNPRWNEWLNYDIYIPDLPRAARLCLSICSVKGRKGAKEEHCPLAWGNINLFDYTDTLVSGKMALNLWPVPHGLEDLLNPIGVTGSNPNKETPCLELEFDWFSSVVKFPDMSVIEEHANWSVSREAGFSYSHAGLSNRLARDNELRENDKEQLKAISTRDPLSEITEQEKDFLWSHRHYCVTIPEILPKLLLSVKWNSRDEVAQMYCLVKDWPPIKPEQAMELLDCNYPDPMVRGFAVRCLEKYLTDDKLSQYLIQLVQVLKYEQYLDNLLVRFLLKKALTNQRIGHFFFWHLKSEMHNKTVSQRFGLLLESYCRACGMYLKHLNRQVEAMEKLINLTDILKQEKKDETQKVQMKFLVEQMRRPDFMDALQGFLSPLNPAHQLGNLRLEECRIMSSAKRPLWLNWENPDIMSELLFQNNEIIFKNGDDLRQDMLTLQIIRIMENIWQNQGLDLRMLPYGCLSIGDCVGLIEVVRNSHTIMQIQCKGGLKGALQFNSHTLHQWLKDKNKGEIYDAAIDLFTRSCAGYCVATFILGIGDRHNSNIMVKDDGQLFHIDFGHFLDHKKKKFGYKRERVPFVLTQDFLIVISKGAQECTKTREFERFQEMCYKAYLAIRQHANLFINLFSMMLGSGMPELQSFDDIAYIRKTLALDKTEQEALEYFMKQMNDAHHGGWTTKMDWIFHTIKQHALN
Receptor tyrosine-protein kinase erbB-4 (Homo sapiens), sequence (Q15303 whole entry): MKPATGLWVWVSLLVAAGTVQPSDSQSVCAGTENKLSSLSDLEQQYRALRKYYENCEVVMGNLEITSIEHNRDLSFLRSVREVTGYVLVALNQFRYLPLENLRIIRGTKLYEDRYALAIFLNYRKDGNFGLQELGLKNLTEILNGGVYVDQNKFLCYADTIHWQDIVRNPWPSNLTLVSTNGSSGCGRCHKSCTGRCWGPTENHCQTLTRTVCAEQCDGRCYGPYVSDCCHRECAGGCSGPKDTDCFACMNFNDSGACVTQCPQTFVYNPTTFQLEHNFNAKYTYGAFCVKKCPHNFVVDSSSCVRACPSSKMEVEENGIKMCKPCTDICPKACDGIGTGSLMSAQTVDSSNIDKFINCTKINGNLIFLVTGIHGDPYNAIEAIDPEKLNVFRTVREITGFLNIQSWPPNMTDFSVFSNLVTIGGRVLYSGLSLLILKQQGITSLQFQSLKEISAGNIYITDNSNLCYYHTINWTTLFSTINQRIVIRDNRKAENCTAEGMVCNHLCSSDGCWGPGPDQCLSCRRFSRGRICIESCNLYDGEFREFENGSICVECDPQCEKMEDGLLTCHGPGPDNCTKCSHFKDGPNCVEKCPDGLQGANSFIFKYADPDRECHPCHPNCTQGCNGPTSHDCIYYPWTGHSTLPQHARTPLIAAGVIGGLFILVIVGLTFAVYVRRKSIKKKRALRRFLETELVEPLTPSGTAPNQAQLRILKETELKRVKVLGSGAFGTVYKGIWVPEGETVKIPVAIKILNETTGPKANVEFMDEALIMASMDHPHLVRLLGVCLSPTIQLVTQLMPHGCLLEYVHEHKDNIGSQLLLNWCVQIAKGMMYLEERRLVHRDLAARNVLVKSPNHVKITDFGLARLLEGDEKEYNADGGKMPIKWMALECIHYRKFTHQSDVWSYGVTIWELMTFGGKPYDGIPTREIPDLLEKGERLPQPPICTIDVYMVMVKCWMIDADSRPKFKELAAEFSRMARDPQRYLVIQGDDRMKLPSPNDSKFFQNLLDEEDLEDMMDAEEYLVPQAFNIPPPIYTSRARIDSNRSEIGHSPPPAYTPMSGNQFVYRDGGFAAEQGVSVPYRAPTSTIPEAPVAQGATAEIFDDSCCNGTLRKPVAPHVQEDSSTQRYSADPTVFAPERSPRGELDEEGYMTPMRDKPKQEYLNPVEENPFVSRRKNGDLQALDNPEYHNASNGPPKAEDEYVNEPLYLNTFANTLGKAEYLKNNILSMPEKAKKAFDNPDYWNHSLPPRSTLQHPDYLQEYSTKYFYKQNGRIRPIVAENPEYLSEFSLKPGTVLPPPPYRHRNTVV

In the case of `CO[C@@H]1[C@H](N(C)C(=O)CCC(=O)NCCC(=O)NCCC(=O)NCCC(N)=O)C[C@H]2O[C@]1(C)n1c3ccccc3c3c4c(c5c6ccccc6n2c5c31)C(=O)NC4`, the Activity in assay [1] amounted to 3.6%.
On to `CO[C@@H]1[C@H](N(C)C(=O)CCC(=O)NCCC(=O)NCCC(=O)NCCC(=O)NCCC(=O)NCCC(=O)NCCC(=O)NCCC(=O)N[C@H]2CSSC[C@@H](C(=O)NCC(N)=O)NC(=O)CNC(=O)[C@H](Cc3ccccc3)NC(=O)[C@H](C(C)C)NC(=O)[C@H](CCCNC(=N)N)NC(=O)[C@H](Cc3ccccc3)NC(=O)[C@H](C(C)C)NC2=O)C[C@H]2O[C@]1(C)n1c3ccccc3c3c4c(c5c6ccccc6n2c5c31)C(=O)NC4` ({Staurosporine-Suc-βAla-βAla-βAla-βAla-βAla-βAla-βAla}-CVFRVFGCG-NH2; disulfide 1-8), for which the Activity came out at 93% in assay [2], 100% in assay [3] and 100% in assay [4].
Regarding `CO[C@@H]1[C@H](N(C)C(=O)CCC(=O)NCCC(=O)NCCC(=O)NCCC(=O)NCCC(=O)NCCC(=O)NCCC(=O)NCCC(=O)N[C@H]2CNC(=O)C[C@@H](C(N)=O)NC(=O)CNC(=O)[C@H](Cc3ccccc3)NC(=O)[C@H](C(C)C)NC(=O)[C@H](CCCNC(=N)N)NC(=O)[C@H](Cc3ccccc3)NC(=O)[C@H](C(C)C)NC2=O)C[C@H]2O[C@]1(C)n1c3ccccc3c3c4c(c5c6ccccc6n2c5c31)C(=O)NC4` ({Staurosporine-Suc-βAla-βAla-βAla-βAla-βAla-βAla-βAla}-[Dap]VFRVFGD-NH2; lactam 1-8), the Activity in assay [5] was determined as 100%; in assay [6], 100%; in assay [7] it was 100%; in assay [8], 99%.

The values above are taken from ChEMBL document CHEMBL1152541, “Staurosporine tethered peptide ligands that target cAMP-dependent protein kinase (PKA): optimization and selectivity profiling” (Bioorg Med Chem, 2009).
